Values after ≈ are worked out from the molar mass of the structure shown.
What was measured:
Nucleic Acid [1] = assay: Binding affinity to Escherichia coli 23S rRNA U2585 assessed as degree of protection against CMCT at 50 uM by Chemical footprinting analysis relative to control; assay type: nucleic-acid assay
Outline: (§1)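 Ribosomes came from E. coli MRE600 grown in LB, lysed and purified on sucrose gradients. They were incubated with drug at 5 or 50 μM and then modified with CMCT. Read-out was primer extension with a Cy5-labeled primer, gel electrophoresis and laser scanning. Band intensity with drug is given relative to no-drug control, after subtracting background from unmodified samples (1.00 = no protection, 0 = full protection). Values are means of at least two experiments.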

Listeria innocua = assay: Antibacterial activity against Listeria innocua after 24 hrs by microtitre plate reader; assay type: functional
Outline: (§2)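 Microtiter broth dilution. Media: E. coli AS19 in LB; B. subtilis 168 in 25% BHI/75% LB/0.05% Tween; L. innocua in 50% BHI/50% LB. Overnight cultures started from single colonies were diluted to OD450 0.01 and mixed 1:1 with 2-fold drug dilutions (0.125–32 μg/mL). Growth was read as OD450. MIC is the lowest concentration giving complete growth inhibition (E. coli read at 24 h).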

Nucleic Acid [2] = assay: Binding affinity to Escherichia coli 23S rRNA U2506 assessed as degree of protection against CMCT at 5 uM by Chemical footprinting analysis relative to control; assay type: nucleic-acid assay; outline: as §1
Bacillus subtilis = assay: Antibacterial activity against Bacillus subtilis 168 after 12 hrs by microtitre plate reader; assay type: functional; settings: Bacillus subtilis, 168, 12 h; outline: as §2
Nucleic Acid [3] = assay: Binding affinity to Escherichia coli 23S rRNA U2585 assessed as degree of protection against CMCT at 5 uM by Chemical footprinting analysis relative to control; assay type: nucleic-acid assay; outline: as §1
Escherichia coli = assay: Antibacterial activity against Escherichia coli AS19 after 24 hrs by microtitre plate reader; assay type: functional; settings: AS19, 24 h; outline: as §2
Nucleic Acid [4] = assay: Binding affinity to Escherichia coli 23S rRNA U2506 assessed as degree of protection against CMCT at 50 uM by Chemical footprinting analysis relative to control; assay type: nucleic-acid assay; outline: as §1

Row | SMILES | Ratio (Nucleic Acid [1]) | MIC (Listeria innocua) | Ratio (Nucleic Acid [2]) | MIC (Bacillus subtilis) | Ratio (Nucleic Acid [3]) | MIC (Escherichia coli) | Ratio (Nucleic Acid [4])
1 | C=C[C@]1(C)C[C@@H](OC(=O)Cn2ccnn2)[C@]2(C)[C@H](C)CC[C@]3(CCC(=O)[C@H]32)[C@@H](C)[C@@H]1O | 0.42 | > 32 µg/mL | 0.48 | > 32 µg/mL | 0.66 | 16 µg/mL (≈ 37.2 µM) | 0.18
2 | C=C[C@]1(C)C[C@@H](OC(=O)Cn2cc(CCCn3cnc4c(N)ncnc43)nn2)[C@]2(C)[C@H](C)CC[C@]3(CCC(=O)[C@H]32)[C@@H](C)[C@@H]1O | 0.17 | > 32 µg/mL | 0.13 | > 32 µg/mL | 0.23 | 8 µg/mL (≈ 13.2 µM) | 0.05
3 | C=C[C@]1(C)C[C@@H](OC(=O)Cn2nncc2CCCn2cnc3c(N)ncnc32)[C@]2(C)[C@H](C)CC[C@]3(CCC(=O)[C@H]32)[C@@H](C)[C@@H]1O | 0.16 | > 32 µg/mL | 0.09 | > 32 µg/mL | 0.19 | 16 µg/mL (≈ 26.5 µM) | 0.04
4 | C=C[C@]1(C)C[C@@H](OC(=O)Cn2cc(COCCn3cc(C)c(=O)[nH]c3=O)nn2)[C@]2(C)[C@H](C)CC[C@]3(CCC(=O)[C@H]32)[C@@H](C)[C@@H]1O | 0.24 | > 32 µg/mL | 0.28 | > 32 µg/mL | 0.43 | ≥ 32 µg/mL | 0.08
5 | C=C[C@]1(C)C[C@@H](OC(=O)Cn2cc(COCn3cc(C)c(=O)[nH]c3=O)nn2)[C@]2(C)[C@H](C)CC[C@]3(CCC(=O)[C@H]32)[C@@H](C)[C@@H]1O | 0.22 | > 32 µg/mL | 0.23 | > 32 µg/mL | 0.37 | > 32 µg/mL | 0.07
6 | C=C[C@]1(C)C[C@@H](OC(=O)Cn2cc(COCn3cnc4c(N)ncnc43)nn2)[C@]2(C)[C@H](C)CC[C@]3(CCC(=O)[C@H]32)[C@@H](C)[C@@H]1O | 0.22 | > 32 µg/mL | 0.21 | > 32 µg/mL | 0.37 | > 32 µg/mL | 0.06
7 | C=C[C@]1(C)C[C@@H](OC(=O)Cn2cc(C[C@@H]3[C@H](O)[C@@H](CO)O[C@H]3n3ccc(=O)[nH]c3=O)nn2)[C@]2(C)[C@H](C)CC[C@]3(CCC(=O)[C@H]32)[C@@H](C)[C@@H]1O | 0.26 | > 32 µg/mL | 0.31 | > 32 µg/mL | 0.46 | > 32 µg/mL | 0.09

The remaining lines, values ahead:

Row | Ratio (Nucleic Acid [1]) | MIC (Listeria innocua) | Ratio (Nucleic Acid [2]) | MIC (Bacillus subtilis) | Ratio (Nucleic Acid [3]) | MIC (Escherichia coli) | Ratio (Nucleic Acid [4]) | SMILES
8 | 0.41 | > 32 µg/mL | 0.3 | > 32 µg/mL | 0.5 | > 32 µg/mL | 0.08 | C=C[C@]1(C)C[C@@H](OC(=O)Cn2cc(COCc3ccccc3)nn2)[C@]2(C)[C@H](C)CC[C@]3(CCC(=O)[C@H]32)[C@@H](C)[C@@H]1O
9 | 0.07 | > 32 µg/mL | 0.06 | 8 µg/mL (≈ 12.5 µM) | 0.1 | 1 µg/mL (≈ 1.57 µM) | 0.06 | C=C[C@]1(C)C[C@@H](OC(=O)Cn2cc(-c3cccc(-n4cnc5c(N)ncnc54)c3)nn2)[C@]2(C)[C@H](C)CC[C@]3(CCC(=O)[C@H]32)[C@@H](C)[C@@H]1O
10 | 0.8 | > 32 µg/mL | 0.28 | 32 µg/mL (≈ 84.5 µM) | 0.89 | 1 µg/mL (≈ 2.64 µM) | 0.08 | C=C[C@]1(C)C[C@@H](OC(=O)CO)[C@]2(C)[C@H](C)CC[C@]3(CCC(=O)[C@@H]32)[C@@H](C)[C@@H]1O [PLEUROMUTILIN]
11 | 0.16 | > 32 µg/mL | 0.1 | 16 µg/mL (≈ 26.5 µM) | 0.29 | 8 µg/mL (≈ 13.3 µM) | 0.05 | C=C[C@]1(C)C[C@@H](OC(=O)Cn2cc(/C=C/Cn3cnc4c(N)ncnc43)nn2)[C@]2(C)[C@H](C)CC[C@]3(CCC(=O)[C@H]32)[C@@H](C)[C@@H]1O
12 | 0.21 | > 32 µg/mL | 0.18 | > 32 µg/mL | 0.39 | ≥ 32 µg/mL | 0.06 | C=C[C@]1(C)C[C@@H](OC(=O)Cn2cc(/C=C/Cn3cc(C)c(=O)[nH]c3=O)nn2)[C@]2(C)[C@H](C)CC[C@]3(CCC(=O)[C@H]32)[C@@H](C)[C@@H]1O
13 | 0.5 | > 32 µg/mL | 0.07 | > 32 µg/mL | 0.54 | 0.5 µg/mL (≈ 1.01 µM) | 0.03 | C=C[C@]1(C)C[C@@H](OC(=O)CSCCN(CC)CC)[C@]2(C)[C@H](C)CC[C@]3(CCC(=O)[C@H]32)[C@@H](C)[C@@H]1O [TIAMULIN]
14 | 0.22 | > 32 µg/mL | 0.18 | > 32 µg/mL | 0.4 | > 32 µg/mL | 0.08 | C=C[C@]1(C)C[C@@H](OC(=O)Cn2cc(-c3ccc(-n4cnc5c(N)ncnc54)cc3)nn2)[C@]2(C)[C@H](C)CC[C@]3(CCC(=O)[C@H]32)[C@@H](C)[C@@H]1O
15 | 0.16 | 1 µg/mL (≈ 1.77 µM) | 0.05 | 2 µg/mL (≈ 3.54 µM) | 0.15 | < 0.125 µg/mL | 0.04 | C=C[C@]1(C)C[C@@H](OC(=O)CSC(C)(C)CNC(=O)[C@H](N)C(C)C)[C@]2(C)[C@H](C)CC[C@]3(CCC(=O)[C@H]32)[C@@H](C)[C@@H]1O [VALNEMULIN]
